Source: ChEMBL document CHEMBL1817619, “Synthesis and antimicrobial activity of (E) stilbene derivatives” (Bioorg Med Chem, 2011)
Calls of active or inactive are those of the source. The rule behind the calls is not given here.

Legend:
[1] = tested on: Bacillus subtilis; experiment: Antibacterial activity against Bacillus subtilis ATTC 6633 at 10 mg/ml after 24 to 72 hrs by agar diffusion method; format: functional, organism-based
Summary of the method: (§1)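 Bacterial plates: nutrient broth (8 g/l) with 1.5% agar, seeded at 45 °C with spores or vegetative cells to 10^6 cfu/ml. Compounds were dissolved in methanol at 10 mg/ml and applied to 6 mm paper discs, which were dried and laid on the plates. Inhibition zone diameter (mm) and type (complete or incomplete) were scored after 24–72 h.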

[2] = tested on: Brevibacillus brevis; experiment: Antibacterial activity against Bacillus brevis ATTC 9999 at 10 mg/ml after 24 to 72 hrs by agar diffusion method; format: functional, organism-based; summary of the method: as §1
[3] = tested on: Enterobacter cloacae subsp. dissolvens; experiment: Antibacterial activity against Enterobacter dissolvens ATCC 222 at 10 mg/ml after 24 to 72 hrs by agar diffusion method; format: functional, organism-based; summary of the method: as §1
[4] = tested on: Micrococcus luteus; experiment: Antibacterial activity against Micrococcus luteus ATCC 381 at 10 mg/ml after 24 to 72 hrs by agar diffusion method; format: functional, organism-based; summary of the method: as §1
[5] = tested on: NIH3T3; experiment: Cytotoxicity against mouse NIH/3T3 cells after 96 hrs by sulforhodamine-B colorimetric assay; format: cell-based; conditions: NIH3T3, 96 h
Summary of the method: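 Exponentially growing mouse embryonic fibroblasts were seeded and treated 24 h later with serial dilutions for 96 h; DMSO or DMF stayed at or below 0.5%. Cells were fixed with 10% TCA at 4 °C, stained with 0.4% SRB for about 20 min, washed with 1% acetic acid, solubilised in Tris base, and read at 570 nm. Survival is relative to untreated controls. IC50 was obtained by linear interpolation across the 50% line; three independent experiments.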

[6] = tested on: Eremothecium coryli; experiment: Antifungal activity against Nematospora coryli ATCC 10647 at 10 mg/ml after 24 to 72 hrs by agar diffusion method; format: functional, organism-based
Summary of the method: (§2)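 Fungal plates: malt extract/yeast extract (HA) medium with 1.5% agar, seeded at 45 °C with spores or yeast cells to 10^5 cfu/ml. Compounds in methanol at 10 mg/ml were loaded onto 6 mm paper discs and dried before placement. Inhibition zone diameter (mm) and complete or incomplete inhibition were recorded after 24–72 h.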

[7] = tested on: Botrytis cinerea; experiment: Antifungal activity against Botrytis cinerea FSU 883 at 10 mg/ml after 24 to 72 hrs by agar diffusion method; format: functional, organism-based; summary of the method: as §2
[8] = tested on: Rhizomucor miehei; experiment: Antifungal activity against Mucor miehei FSU 769 at 10 mg/ml after 24 to 72 hrs by agar diffusion method; format: functional, organism-based; summary of the method: as §2
[9] = tested on: Penicillium chrysogenum; experiment: Antifungal activity against Penicillium notatum FSU 2721 at 10 mg/ml after 24 to 72 hrs by agar diffusion method; format: functional, organism-based; summary of the method: as §2
[10] = tested on: Colletotrichum graminicola; experiment: Antifungal activity against Colletotrichum graminicola M2 at 10 mg/ml after 24 to 72 hrs by agar diffusion method; format: functional, organism-based; summary of the method: as §2

## COc1cc(F)c(/C=C/c2cc(O)ccc2O)cc1O
[1]
  Activity: Active
[2]
  Activity: Active
[3]
  Activity: inactive
[4]
  Activity: Active
[5]
  IC50: 21.1 µM

## COc1ccc(OC)c(/C=C/c2cccc(O)c2)c1
[1]
  Activity: Active
[2]
  Activity: Active
[3]
  Activity: inactive
[4]
  Activity: Active
[5]
  IC50: 25.8 µM

## CN(C)[C@@H]1C(O)=C(C(N)=O)C(=O)[C@@]2(O)C(O)=C3C(=O)c4c(O)cccc4[C@@](C)(O)[C@H]3C[C@@H]12
[2]
  Activity: Active

## Oc1cccc(/C=C/c2cc(O)cc(O)c2)c1
[1]
  Activity: Active
[2]
  Activity: Active
[3]
  Activity: inactive
[4]
  Activity: Active
[5]
  IC50: > 30 µM

## COc1cc(/C=C/c2ccc(OC)c(O)c2)cc(OC)c1
[5]
  IC50: 0.2 µM

## COc1cc(/C=C/c2cccc(O)c2)cc(OC)c1F
[1]
  Activity: Active
[2]
  Activity: Active
[3]
  Activity: inactive
[4]
  Activity: Active
[5]
  IC50: 11.8 µM

## COc1ccc(/C=C/c2ccccc2O)c(OC)c1
[1]
  Activity: Active
[2]
  Activity: Active
[3]
  Activity: inactive
[4]
  Activity: Active
[5]
  IC50: > 30 µM

## COc1ccc(/C=C/c2cc(O)ccc2O)cc1O
[3]
  Activity: inactive
[5]
  IC50: > 30 µM

## Oc1ccccc1/C=C/c1cc(F)c(F)c(F)c1
[1]
  Activity: Active
[2]
  Activity: Active
[3]
  Activity: inactive
[6]
  Activity: Active
[7]
  Activity: Active
[4]
  Activity: Active
[8]
  Activity: Active
[9]
  Activity: Active
[5]
  IC50: > 30 µM
[10]
  Activity: Active

## COc1cc(/C=C/c2cccc(O)c2)cc(OC)c1
[1]
  Activity: Active
[2]
  Activity: Active
[3]
  Activity: inactive
[4]
  Activity: Active
[5]
  IC50: > 30 µM

## COc1ccc(/C=C/c2cccc(O)c2)c(OC)c1
[1]
  Activity: Active
[2]
  Activity: Active
[3]
  Activity: inactive
[4]
  Activity: Active
[5]
  IC50: 19.6 µM

## COc1ccc(OC)c(/C=C/c2ccc(O)cc2)c1
[2]
  Activity: Active
[3]
  Activity: inactive
[7]
  Activity: inactive
[5]
  IC50: 7.4 µM

## Oc1ccc(/C=C/c2cc(O)c(F)c(O)c2)cc1
[2]
  Activity: Active
[3]
  Activity: inactive
[7]
  Activity: inactive
[5]
  IC50: > 30 µM

## Oc1ccc(O)c(/C=C/c2ccccc2O)c1
[1]
  Activity: Active
[2]
  Activity: Active
[3]
  Activity: inactive
[4]
  Activity: Active
[5]
  IC50: 12.4 µM

## COc1cc(/C=C/c2ccc(O)cc2)cc(OC)c1F
[2]
  Activity: Active
[3]
  Activity: inactive
[7]
  Activity: inactive
[5]
  IC50: 11.5 µM

## Oc1ccc(/C=C/c2cc(O)cc(O)c2)cc1 [RESVERATROL]
[2]
  Activity: inactive
[3]
  Activity: inactive
[7]
  Activity: inactive
[4]
  Activity: Active
[5]
  IC50: > 30 µM

## Oc1cccc(/C=C/c2cc(O)c(F)c(O)c2)c1
[1]
  Activity: Active
[2]
  Activity: Active
[3]
  Activity: inactive
[4]
  Activity: Active
[5]
  IC50: > 30 µM

## COc1ccc(/C=C/c2ccc(OC)c(O)c2)c(OC)c1
[5]
  IC50: 2.1 µM

## Oc1ccc(/C=C/c2cc(F)c(F)c(F)c2)cc1
[2]
  Activity: Active
[3]
  Activity: inactive
[6]
  Activity: Active
[7]
  Activity: inactive
[5]
  IC50: 6.9 µM

## Oc1ccc(O)c(/C=C/c2ccc(O)c(O)c2)c1
[3]
  Activity: inactive
[5]
  IC50: > 30 µM

## Oc1ccc(/C=C/c2cc(O)ccc2O)cc1
[2]
  Activity: Active
[3]
  Activity: inactive
[7]
  Activity: inactive
[5]
  IC50: 9.6 µM

## COc1cc(/C=C/c2ccccc2O)cc(OC)c1F
[1]
  Activity: Active
[2]
  Activity: Active
[3]
  Activity: inactive
[4]
  Activity: Active
[5]
  IC50: 14.8 µM

## COc1cc(/C=C/c2ccc(O)cc2)cc(OC)c1 [PTEROSTILBENE]
[2]
  Activity: Active
[3]
  Activity: inactive
[7]
  Activity: inactive
[5]
  IC50: 12.2 µM

## Oc1cccc(/C=C/c2cc(O)ccc2O)c1
[1]
  Activity: Active
[2]
  Activity: Active
[3]
  Activity: inactive
[4]
  Activity: Active
[5]
  IC50: 10.5 µM

## Oc1cccc(/C=C/c2cc(F)c(F)c(F)c2)c1
[1]
  Activity: Active
[2]
  Activity: Active
[3]
  Activity: inactive
[4]
  Activity: Active
[8]
  Activity: Active
[5]
  IC50: > 30 µM

## COc1ccc(/C=C/c2ccc(O)cc2)c(OC)c1
[2]
  Activity: Active
[3]
  Activity: inactive
[7]
  Activity: inactive
[5]
  IC50: 8.2 µM
